Test results from ChEMBL document CHEMBL1149559, “Synthesis and evaluation of amphiphilic cationic quinine-derived for antibacterial activity against methicillin-resistant Staphylococcus aureus” (Bioorg Med Chem Lett, 2007).
In brackets after ≈: the same amount, converted by molar mass. Activity calls are given as the source filed them. The rule behind the calls is not given here.

Key:
[1] = system: Staphylococcus aureus; assay: Antibacterial activity against methicillin-resistant Staphylococcus aureus CMAH 0430 by broth microdilution method; format: functional
How it was run: (§1)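 MIC and MBC by broth microdilution following NCCLS recommendations; values given in µg/mL.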

[2] = system: Staphylococcus aureus; assay: Antibacterial activity against methicillin-resistant Staphylococcus aureus CMAH 0504 at 30 ug/ml by disk diffusion method; format: functional; settings: read-out: IZ
[3] = system: Micrococcus luteus; assay: Antibacterial activity against Micrococcus luteus CMCC(B)28001 by broth microdilution method; format: functional; how it was run: as §1
[4] = system: Staphylococcus aureus; assay: Antibacterial activity against methicillin-resistant Staphylococcus aureus CMAH 0504 at 10 ug/ml after 20 to 30 mins; format: functional, organism-based
How it was run: (§2)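 Time-kill assay. Mid-log cultures were diluted in Mueller–Hinton broth to a final inoculum of 3-5 × 10^5 cells/mL and incubated at 30 °C with 5, 10, 15 µg/mL (S. aureus ATCC 25923) or 2.5, 5, 10 µg/mL (MRSA CMAH 0504), alongside a drug-free growth control. Samples were washed, plated on MH agar and incubated 24 h at 30 °C for colony counts. Three independent experiments, each in triplicate.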

[5] = system: Staphylococcus aureus; assay: Antibacterial activity against Staphylococcus aureus by disk diffusion method; format: functional
[6] = Toxicity in human erythrocytes assessed as hemolytic activity at 2000 ug/ml after 1 hr; format: cell-based, Erythrocyte; settings: read-out: Activity
How it was run: (§3)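 Human heparinised erythrocytes, PBS-washed, were used at about 1.0 × 10^9 cells/mL and mixed 1:1 with compound (1-2000 µg/mL) for 1 h at 37 °C. After centrifugation, supernatant OD540 was read. PBS set 0% lysis and 0.1% Triton X-100 set 100% lysis. Triplicates, confirmed in three independent experiments.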

[7] = system: Pseudomonas aeruginosa; assay: Antibacterial activity against Pseudomonas aeruginosa ATCC 27853 by broth microdilution method; format: functional; how it was run: as §1
[8] = Toxicity in human erythrocytes assessed as hemolytic activity at 500 ug/ml after 1 hr; format: cell-based, Erythrocyte; settings: read-out: Activity; how it was run: as §3
[9] = system: Staphylococcus aureus; assay: Antibacterial activity against methicillin-susceptible Staphylococcus aureus ATCC 25923 at 15 ug/ml after 40 mins; format: functional, organism-based; how it was run: as §2
[10] = system: Bacillus subtilis; assay: Antibacterial activity against Bacillus subtilis ATCC 6633 by broth microdilution method; format: functional; how it was run: as §1
[11] = system: Staphylococcus aureus; assay: Antibacterial activity against methicillin-resistant Staphylococcus aureus CMAH 0515 by broth microdilution method; format: functional; how it was run: as §1
[12] = Toxicity in human erythrocytes assessed as hemolytic activity at 1000 ug/ml after 1 hr; format: cell-based, Erythrocyte; settings: read-out: Activity; how it was run: as §3
[13] = system: Escherichia coli; assay: Antibacterial activity against Escherichia coli ATCC 25922 by broth microdilution method; format: functional; how it was run: as §1
[14] = system: Staphylococcus aureus; assay: Antibacterial activity against methicillin-resistant Staphylococcus aureus CMAH 0504 by broth microdilution method; format: functional; how it was run: as §1
[15] = system: Staphylococcus aureus; assay: Antibacterial activity against methicillin-resistant Staphylococcus aureus CMAH 0430 by disk diffusion method; format: functional
[16] = system: Staphylococcus aureus; assay: Antibacterial activity against methicillin-susceptible Staphylococcus aureus ATCC 25923 by broth microdilution method; format: functional; how it was run: as §1
[17] = system: Staphylococcus aureus; assay: Antibacterial activity against methicillin-resistant Staphylococcus aureus CMAH 0515 by disk diffusion method; format: functional
[18] = Toxicity in human erythrocytes assessed as hemolytic activity at 250 ug/ml after 1 hr; format: cell-based, Erythrocyte; settings: read-out: Activity; how it was run: as §3

| SMILES | MBC [1] [µg/mL] | MIC [1] [µg/mL] | zone of inhibition at 30 µg/mL [2] [mm] | MBC [3] [µg/mL] | MIC [3] [µg/mL] | inhibition zone (IZ) [5] [mm] | hemolysis at 1 h, 2000 ug/ml [6] [%] | hemolysis at 1 h, 500 ug/ml [8] [%] | MBC [10] [µg/mL] | MIC [10] [µg/mL] | MBC [11] [µg/mL] | MIC [11] [µg/mL] | hemolysis at 1 h, 1000 ug/ml [12] [%] | MBC [14] [µg/mL] | MIC [14] [µg/mL] | inhibition zone (IZ) [15] [mm] | MBC [16] [µg/mL] | MIC [16] [µg/mL] | inhibition zone (IZ) [17] [mm] | hemolysis at 1 h, 250 ug/ml [18] [%] | also measured |
| --- | --- | --- | --- | --- | --- | --- | --- | --- | --- | --- | --- | --- | --- | --- | --- | --- | --- | --- | --- | --- | --- |
| C=CC1C[N+]2(CC(=O)c3cccc4ccccc34)CCC1CC2[C@H](O)c1ccnc2ccc(OC)cc12.[Br-] (stereo partly specified) | 1.56 | 0.39 | 23 | 3.13 | 3.13 | 26 | 55 | 9 | 6.25 | 3.13 | 1.56 | 0.39 | 17 | 1.56 | 0.78 | 26 | 3.13 | 1.56 | 25 | 0 | Activity [4]: Active; MIC [7]: 100 µg/mL; Activity [9]: inactive; MBC [13]: 100 µg/mL; MIC [13]: 50 µg/mL |
| CC1(C)S[C@@H]2[C@H](NC(=O)[C@H](N)c3ccccc3)C(=O)N2[C@H]1C(=O)O [AMPICILLIN] | – | – | – | 0.78 (≈ 2.23 µM) | 0.39 (≈ 1.12 µM) | 34 | – | – | 0.39 (≈ 1.12 µM) | 0.39 (≈ 1.12 µM) | – | – | – | – | – | – | 0.78 (≈ 2.23 µM) | 0.39 (≈ 1.12 µM) | – | – | MBC [13]: 100 µg/mL (≈ 286 µM); MIC [13]: 50 µg/mL (≈ 143 µM) |
| CN[C@H](CC(C)C)C(=O)N[C@H]1C(=O)N[C@@H](CC(N)=O)C(=O)N[C@H]2C(=O)N[C@H]3C(=O)N[C@H](C(=O)N[C@H](C(=O)O)c4cc(O)cc(O)c4-c4cc3ccc4O)[C@H](O)c3ccc(c(Cl)c3)Oc3cc2cc(c3O[C@@H]2O[C@H](CO)[C@@H](O)[C@H](O)[C@H]2O[C@H]2C[C@](C)(N)[C@H](O)[C@H](C)O2)Oc2ccc(cc2Cl)[C@H]1O [VANCOMYCIN] | – | – | 22 | – | – | 23 | – | – | – | – | – | – | – | – | – | 24 | – | – | 24 | – | – |
| NC[C@H]1O[C@H](O[C@H]2[C@H](O)[C@@H](O[C@H]3O[C@H](CO)[C@@H](O)[C@H](N)[C@H]3O)[C@H](N)C[C@@H]2N)[C@H](O)[C@@H](O)[C@@H]1O [KANAMYCIN] | – | – | – | 0.39 (≈ 0.805 µM) | 0.39 (≈ 0.805 µM) | 28 | – | – | 6.25 (≈ 12.9 µM) | 6.25 (≈ 12.9 µM) | – | – | – | – | – | – | 0.78 (≈ 1.61 µM) | 0.39 (≈ 0.805 µM) | – | – | MBC [13]: 0.39 µg/mL (≈ 0.805 µM); MIC [13]: 0.39 µg/mL (≈ 0.805 µM) |
| C=CC1C[N+]2(CC(=O)c3ccccc3)CCC1CC2[C@H](O)c1ccnc2ccc(OC)cc12.[Br-] (stereo partly specified) | 25 | 12.5 | – | 12.5 | 6.3 | – | 5 | 0 | 25 | 25 | 25 | 12.5 | 0 | 25 | 12.5 | – | 25 | 12.5 | – | 0 | – |
| O=C(N[C@H](CO)[C@H](O)c1ccc([N+](=O)[O-])cc1)C(Cl)Cl [CHLORAMPHENICOL] | – | – | 26 | – | – | 32 | – | – | – | – | – | – | – | – | – | 27 | – | – | 27 | – | – |
| C=CC1C[N+]2(CC(=O)c3ccc(OC)cc3)CCC1CC2[C@H](O)c1ccnc2ccc(OC)cc12.[Br-] (stereo partly specified) | 50 | 25 | – | 12.5 | 12.5 | – | 0 | 0 | 25 | 12.5 | 50 | 25 | 0 | 50 | 25 | – | 12.5 | 12.5 | – | 0 | – |
| CN(C)[C@@H]1C(O)=C(C(N)=O)C(=O)[C@@]2(O)C(O)=C3C(=O)c4c(O)cccc4[C@@](C)(O)[C@H]3C[C@@H]12 [TETRACYCLINE] | – | – | 17 | – | – | 14 | – | – | – | – | – | – | – | – | – | 15 | – | – | 17 | – | – |
| C=C[C@H]1C[N@@]2CC[C@H]1C[C@H]2[C@H](O)c1ccnc2ccc(OC)cc12 [QUININE] | – | – | – | – | – | – | 0 | 0 | – | – | – | – | 0 | – | – | – | – | – | – | 0 | – |
| Cc1nnc(SCC2=C(C(=O)O)N3C(=O)[C@@H](NC(=O)Cn4cnnn4)[C@H]3SC2)s1 [CEFAZOLIN] | – | – | – | – | – | 30 | – | – | – | – | – | – | – | – | – | 2 | – | – | – | – | – |
| C=CC1C[N+]2(CC(=O)c3ccc([N+](=O)[O-])cc3)CCC1CC2[C@H](O)c1ccnc2ccc(OC)cc12.[Br-] (stereo partly specified) | 50 | 50 | – | 50 | 25 | – | 0 | 0 | 50 | 25 | 50 | 50 | 0 | 50 | 50 | – | 50 | 25 | – | 0 | – |
| C=C[C@H]1CN2CC[C@H]1C[C@H]2[C@H](O)c1ccnc2ccc(OC)cc12 | – | – | – | – | – | – | – | – | – | – | – | – | – | – | – | – | – | – | – | – | Activity [1]: inactive; Activity [11]: inactive; Activity [14]: inactive; Activity [16]: inactive |
| C=CC1C[N+]2(CC(=O)c3ccc(Br)cc3)CCC1CC2[C@H](O)c1ccnc2ccc(OC)cc12.[Br-] (stereo partly specified) | 6.25 | 3.13 | 22 | 6.25 | 6.25 | 24 | 25 | 0 | 6.25 | 3.13 | 6.25 | 3.13 | 7 | 12.5 | 6.25 | 23 | 6.25 | 3.13 | 22 | 0 | MIC [7]: 100 µg/mL; MIC [13]: 100 µg/mL |
| CCC(=O)O[C@@H]1CC(=O)O[C@H](C)C/C=C/C=C/[C@H](O)[C@H](C)C[C@H](CC=O)[C@H](O[C@@H]2O[C@H](C)[C@@H](O[C@H]3C[C@@](C)(O)[C@@H](OC(=O)CC)[C@H](C)O3)[C@H](N(C)C)[C@H]2O)[C@H]1OC [MIDECAMYCIN] | – | – | – | – | – | 27 | – | – | – | – | – | – | – | – | – | – | – | – | – | – | – |
| C=CC1C[N+]2(CC(=O)c3ccc(Cl)cc3)CCC1CC2[C@H](O)c1ccnc2ccc(OC)cc12 (stereo partly specified) | – | – | – | – | – | – | – | – | – | – | – | – | – | – | – | – | – | – | – | – | Activity [1]: inactive; Activity [11]: inactive; Activity [14]: inactive; Activity [16]: inactive |
| C[C@H]1COc2c(N3CCN(C)CC3)c(F)cc3c(=O)c(C(=O)O)cn1c23.C[C@H]1COc2c(N3CCN(C)CC3)c(F)cc3c(=O)c(C(=O)O)cn1c23.O [LEVOFLOXACIN] | – | – | – | – | – | 32 | – | – | – | – | – | – | – | – | – | – | – | – | – | – | – |
